Test results reported in ChEMBL document CHEMBL1134988, “Prodrugs of 4'-demethyl-4-deoxypodophyllotoxin: synthesis and evaluation of the antitumor activity” (2002).
Active and inactive are the calls of the source. The calls are words filed in the database; no cut-off is given here.

Tests used:
A549 = experiment: In vitro cytotoxicity against A549 (human lung carcinoma) cell line.; format: functional; settings: read-out: ED50 (the source's name)
MCF7 = experiment: In vitro cytotoxicity against MCF-7 (human breast carcinoma) cell line.; format: functional; settings: read-out: ED50 (the source's name)
Mus musculus [1] = experiment: Antitumor activity against Lewis lung carcinoma (LLC) cells transplanted s.c. into the auxiliary region of the BDF1 mice at a maximum tolerated dose of 0.3 mmol/kg/day; format: functional
Summary of the method: (§1)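 BDF1 mice carried sc LLC grafts in the axillary region. Starting 24 h after implantation, doses were given ip on days 1, 5 and 9. Tumour length and width were measured on day 17 and TV = L×W²/2. Inhibition rate (%) was the reduction in mean TV relative to the control group.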

SK-MEL-2 = experiment: In vitro cytotoxicity against SK-MEL-2 (human melanoma) cell line.; format: functional; settings: read-out: ED50 (the source's name)
Mus musculus [2] = experiment: Antitumor activity against Lewis lung carcinoma (LLC) cells transplanted s.c. into the auxiliary region of the BDF1 mice at a formulable dose of 0.06 mmol/kg/day; Not active; format: functional, organism-based
Summary of the method: (§2)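 LLC cells implanted sc in the axillary region of BDF1 mice. Dosing began 24 h later: ip injection on days 1, 5 and 9 in 5% DMSO/15% Cremophore in saline. Tumour length and width measured on day 17, with TV = L×W²/2. IR (%) = (mean control TV − mean treated TV)/mean control TV × 100.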

Mus musculus [3] = experiment: Antitumor activity against Lewis lung carcinoma (LLC) cells transplanted s.c. into the auxiliary region of the BDF1 mice at a formulable dose of 0.06 mmol/kg/day; format: functional; summary of the method: as §2
Mus musculus [4] = experiment: Antitumor activity against Lewis lung carcinoma (LLC) cells transplanted s.c. into the auxiliary region of the BDF1 mice at a maximum tolerated dose of 0.36 mmol/kg/day; format: functional; summary of the method: as §1
Mus musculus [5] = experiment: Antitumor activity against Lewis lung carcinoma (LLC) cells transplanted s.c. into the auxiliary region of the BDF1 mice at a maximum tolerated dose of 0.42 mmol/kg/day; format: functional; summary of the method: as §1
Mus musculus [6] = experiment: Antitumor activity against Lewis lung carcinoma (LLC) cells transplanted s.c. into the auxiliary region of the BDF1 mice at a maximum tolerated dose of 0.06 mmol/kg/day; format: functional; summary of the method: as §1

Row | Compound | EC50 (A549) | EC50 (MCF7) | Inhibition rate (Mus musculus [1]) | EC50 (SK-MEL-2) | Inhibition rate (Mus musculus [2]) | Inhibition rate (Mus musculus [3]) | Inhibition rate (Mus musculus [4]) | Inhibition rate (Mus musculus [5]) | Inhibition rate (Mus musculus [6])
1 | COc1cc([C@@H]2c3cc4c(cc3C[C@H]3COC(=O)[C@@H]32)OCO4)cc(OC)c1OC(=O)CCN | 97 nM | 83 nM | 85% | 79 nM |  |  |  |  | 
2 | COc1ccc(NC(=O)Oc2c(OC)cc([C@@H]3c4cc5c(cc4C[C@H]4COC(=O)[C@@H]43)OCO5)cc2OC)cc1 | 96 nM | 93 nM |  | 89 nM | inactive |  |  |  | 
3 | COc1cc([C@@H]2c3cc4c(cc3C[C@H]3COC(=O)[C@@H]32)OCO4)cc(OC)c1OC(=O)OCCCl | 92 nM | 88 nM |  | 72 nM |  |  |  |  | 
4 | COc1cc([C@@H]2c3cc4c(cc3[C@@H](O[C@@H]3O[C@@H]5CO[C@@H](C)O[C@H]5[C@H](O)[C@H]3O)[C@H]3COC(=O)[C@H]23)OCO4)cc(OC)c1O [ETOPOSIDE] | 1900 nM |  |  |  |  | 78% |  |  | 
5 | COc1cc([C@@H]2c3cc4c(cc3C[C@H]3COC(=O)[C@@H]32)OCO4)cc(OC)c1OC(=O)NCCO | 62 nM | 46 nM |  | 59 nM |  | 95% |  |  | 
6 | COc1cc([C@@H]2c3cc4c(cc3C[C@H]3COC(=O)[C@@H]32)OCO4)cc(OC)c1OC(=O)CCCN | 92 nM | 89 nM |  | 91 nM |  |  | 85% |  | 
7 | COc1cc([C@@H]2c3cc4c(cc3C[C@H]3COC(=O)[C@@H]32)OCO4)cc(OC)c1OCc1ccc(N)cc1 | 114 nM | 99 nM | 80% | 152 nM |  |  |  |  | 
8 | COc1cc([C@@H]2c3cc4c(cc3C[C@H]3COC(=O)[C@@H]32)OCO4)cc(OC)c1OC(=O)Nc1ccc(F)cc1 | 86 nM | 76 nM |  | 78 nM |  | 69% |  |  | 
9 | COc1cc([C@@H]2c3cc4c(cc3C[C@H]3COC(=O)[C@@H]32)OCO4)cc(OC)c1O [4'-DEMETHYLDEOXYPODOPHYLLOTOXIN] | 15 nM | 18 nM |  | 12 nM |  | 13% |  |  | 
10 | COc1cc([C@@H]2c3cc4c(cc3C[C@H]3COC(=O)[C@@H]32)OCO4)cc(OC)c1OC(=O)CN | 12 nM | 31 nM | 33% | 34 nM |  |  |  |  | 
11 | COc1cc([C@@H]2c3cc4c(cc3C[C@H]3COC(=O)[C@@H]32)OCO4)cc(OC)c1OC(=O)[C@@H](N)Cc1ccccc1 | 87 nM | 72 nM |  | 59 nM |  |  | 80% |  | 
12 | COc1cc([C@@H]2c3cc4c(cc3C[C@H]3COC(=O)[C@@H]32)OCO4)cc(OC)c1OC(=O)[C@H](C)N | 22 nM | 11 nM | 41% | 9 nM |  |  |  |  | 
13 | COc1cc([C@@H]2c3cc4c(cc3C[C@H]3COC(=O)[C@@H]32)OCO4)cc(OC)c1OC(=O)NC1CCCCC1 | 163 nM | 197 nM |  | 152 nM | inactive |  |  |  | 
14 | CCNC(=O)Oc1c(OC)cc([C@@H]2c3cc4c(cc3C[C@H]3COC(=O)[C@@H]32)OCO4)cc1OC | 132 nM | 142 nM |  | 143 nM | inactive |  |  |  | 
15 | COc1cc([C@@H]2c3cc4c(cc3C[C@H]3COC(=O)[C@@H]32)OCO4)cc(OC)c1OC(=O)NC(C)C | 153 nM | 166 nM |  | 165 nM | inactive |  |  |  | 
16 | COc1cc([C@@H]2c3cc4c(cc3C[C@H]3COC(=O)[C@@H]32)OCO4)cc(OC)c1OC(=O)CCCCCCCN | 74 nM | 69 nM |  | 61 nM |  |  |  | 80% | 
17 | COc1cc([C@@H]2c3cc4c(cc3C[C@H]3COC(=O)[C@@H]32)OCO4)cc(OC)c1OC(=O)CCCCCN | 89 nM | 72 nM |  | 77 nM |  |  |  |  | 89%
18 | COc1cc([C@@H]2c3cc4c(cc3C[C@H]3COC(=O)[C@@H]32)OCO4)cc(OC)c1OC [DESOXYPODOPHYLLOTOXIN] | 23 nM | 11 nM |  | 14 nM |  | 59% |  |  | 
